Assay results reported in ChEMBL document CHEMBL1152785, “Synthesis and biological evaluation of a series of novel inhibitor of Nek2/Hec1 analogues” (J Med Chem, 2009).

System: MDA-MB-231
Assay: Cytotoxicity against human MDA-MB-231 cells after 4 days XTT assay
Type: functional, cell-based
Conditions: MDA-MB-231, 96 h
In short: (§1)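 XTT assay with four-day drug treatment. Cells were plated one day before dosing and drug was added on day 2. XTT was read on day 5 after drug addition by absorbance at 595 nm. Absorbance was converted to percent survival against mock-treated cells to give dose-dependent cytotoxicity. Triplicate sets. HeLa, MDA-MB231 and MDA-MB468 were maintained in DMEM with 10% FBS.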

| SMILES | IC50 |
| --- | --- |
| Cc1cc(C)c(-c2csc(NC(=O)c3ccccc3C(F)(F)F)n2)c(C)c1 | 5.9 µM |
| Cc1ccc(-c2csc(NS(=O)(=O)Cc3ccccc3)n2)c(C)c1 | > 40 µM |
| Cc1ccc(-c2csc(NC(=O)c3nccs3)n2)c(C)c1 | 2.9 µM |
| Cc1ccc(-c2csc(NC(=O)c3cccnc3)n2)c(C)c1 | 4.1 µM |
| Cc1ccc(-c2csc(N(C)C(=O)c3ccccc3)n2)c(C)c1 | 13.5 µM |
| Cc1cc(C)c(-c2csc(N)n2)c(C)c1 | > 40 µM |
| Cc1cc(C)c(-c2csc(NC(=O)c3cncn3C)n2)c(C)c1 | 6.8 µM |
| Cc1cc(C)c(-c2csc(NC(=O)c3cnccn3)n2)c(C)c1 | 3.2 µM |
| COc1ccc(C(=O)Nc2nc(-c3c(C)cc(C)cc3C)cs2)c(O)c1 | 11.8 µM |

System: K562
Assay: Cytotoxicity against human K562 cells after 4 days by XTT assay
Type: functional, cell-based
Conditions: K562, 96 h

| SMILES | IC50 |
| --- | --- |
| Cc1cc(C)c(-c2csc(NC(=O)c3ccccc3C(F)(F)F)n2)c(C)c1 | 7.5 µM |
| Cc1ccc(-c2csc(NS(=O)(=O)Cc3ccccc3)n2)c(C)c1 | > 40 µM |
| Cc1ccc(-c2csc(NC(=O)c3nccs3)n2)c(C)c1 | 10.1 µM |
| Cc1ccc(-c2csc(NC(=O)c3cccnc3)n2)c(C)c1 | 8.2 µM |
| Cc1ccc(-c2csc(N(C)C(=O)c3ccccc3)n2)c(C)c1 | 14.8 µM |
| Cc1cc(C)c(-c2csc(N)n2)c(C)c1 | > 40 µM |
| Cc1cc(C)c(-c2csc(NC(=O)c3cncn3C)n2)c(C)c1 | 10.1 µM |
| Cc1cc(C)c(-c2csc(NC(=O)c3cnccn3)n2)c(C)c1 | 5.9 µM |
| COc1ccc(C(=O)Nc2nc(-c3c(C)cc(C)cc3C)cs2)c(O)c1 | 14.8 µM |

System: HeLa
Assay: Cytotoxicity against human HeLa cells after 4 days by XTT assay
Type: functional, cell-based
Conditions: 96 h
In short: as §1

| SMILES | IC50 |
| --- | --- |
| Cc1cc(C)c(-c2csc(NC(=O)c3ccccc3C(F)(F)F)n2)c(C)c1 | 10.6 µM |
| Cc1ccc(-c2csc(NS(=O)(=O)Cc3ccccc3)n2)c(C)c1 | > 40 µM |
| Cc1ccc(-c2csc(NC(=O)c3nccs3)n2)c(C)c1 | 7.4 µM |
| Cc1ccc(-c2csc(NC(=O)c3cccnc3)n2)c(C)c1 | 5.8 µM |
| Cc1ccc(-c2csc(N(C)C(=O)c3ccccc3)n2)c(C)c1 | 20.2 µM |
| Cc1cc(C)c(-c2csc(N)n2)c(C)c1 | > 40 µM |
| Cc1cc(C)c(-c2csc(NC(=O)c3cncn3C)n2)c(C)c1 | 11.2 µM |
| Cc1cc(C)c(-c2csc(NC(=O)c3cnccn3)n2)c(C)c1 | 5.7 µM |
| COc1ccc(C(=O)Nc2nc(-c3c(C)cc(C)cc3C)cs2)c(O)c1 | 14.4 µM |

System: MDA-MB-468
Assay: Cytotoxicity against human MDA-MB-468 cells after 4 days by XTT assay
Type: functional, cell-based
Conditions: MDA-MB-468, 96 h
In short: as §1

| SMILES | IC50 |
| --- | --- |
| Cc1cc(C)c(-c2csc(NC(=O)c3ccccc3C(F)(F)F)n2)c(C)c1 | 4.1 µM |
| Cc1ccc(-c2csc(NS(=O)(=O)Cc3ccccc3)n2)c(C)c1 | > 40 µM |
| Cc1ccc(-c2csc(NC(=O)c3nccs3)n2)c(C)c1 | 6.2 µM |
| Cc1ccc(-c2csc(NC(=O)c3cccnc3)n2)c(C)c1 | 5.5 µM |
| Cc1ccc(-c2csc(N(C)C(=O)c3ccccc3)n2)c(C)c1 | 16 µM |
| Cc1cc(C)c(-c2csc(N)n2)c(C)c1 | > 40 µM |
| Cc1cc(C)c(-c2csc(NC(=O)c3cncn3C)n2)c(C)c1 | 10.7 µM |
| Cc1cc(C)c(-c2csc(NC(=O)c3cnccn3)n2)c(C)c1 | 4.7 µM |
| COc1ccc(C(=O)Nc2nc(-c3c(C)cc(C)cc3C)cs2)c(O)c1 | 14.4 µM |
